The values that follow come from ChEMBL document CHEMBL1795237, “Total synthesis of largazole and analogues: HDAC inhibition, antiproliferative activity and metabolic stability” (Bioorg Med Chem, 2011).

Series [1] is described as follows: Half life in mouse liver homogenates at 100 uM by UPLC/MS analysis. Type of series: ADME, tissue-based. In short, it runs like this:
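Compound added to preincubated murine liver homogenate (tissue broken up in 10 mM Tris pH 7.4, 1:3 w:v) at 37 °C, final 100 μM. Samples taken at 0, 15, 30, 45, 60, 120 min, quenched in methanol, centrifuged 10,000g to remove protein. Supernatant analyzed by reversed-phase C18 UPLC with MeOH/water/0.05% TFA gradient; parent ions monitored by ESI MS selected ion recording.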

Series [2] has as its system MCF7. Description: Growth inhibition of human MCF7 cells. Format: functional.
In series [3] the target is T1, Histone deacetylase (Homo sapiens) (UniProt Q13547+O15379+Q9UBN7+Q92769+Q9UQL6+Q8WUI4+Q9BY41+Q96DB2+P56524+Q9UKV0+Q969S8). The following applies: SKBr3, 100 nM.
Series [4] has as its target T1, Histone deacetylase (Homo sapiens). The following applies: MDA-MB-231, 100 nM.
For series [5] the target is unchanged. The following applies: MCF7, 100 nM.

The structures appear in SMILES notation. Active and inactive are the calls of the source. The calls are words filed in the database; no cut-off is given here. A value given as a limit tells only on which side of the number the result lay.

As usually defined, the half-life is the time in which the quantity being followed falls by half. `CC(C)[C@@H]1NC(=O)[C@]2(C)CSC(=N2)c2csc(n2)CNC(=O)C[C@@H](/C=C/CCS)OC1=O` [LARGAZOLE THIOL] came in with a half-life at 100 µM in series [1] of 51 min.

On to `CC(C)[C@H]1NC(=O)[C@]2(C)CSC(=N2)c2csc(n2)CNC(=O)C[C@@H](/C=C/CCS)OC1=O` [LARGAZOLE THIOL], for which the GI in series [2] came out at 277 nM. Besides, the inhibition result in series [3], in series [4] and in series [5] was “inactive” in each case.

As for `CCCCCCCC(=O)SCC/C=C/[C@@H]1CC(=O)NCc2nc(cs2)C2=N[C@@](C)(CS2)C(=O)N[C@@H](C(C)C)C(=O)O1` [LARGAZOLE], the GI in series [2] is recorded as 5 nM. In addition, the half-life at 100 µM in series [1] is at most 5 min. Besides, the inhibition result in series [3], in series [4] and in series [5] was “Active” throughout.

In turn, `CC(C)[C@H]1NC(=O)C(C)(C)NC(=O)c2csc(n2)CNC(=O)C[C@@H](/C=C/CCS)OC1=O` yielded a GI in series [2] above 10000 nM. The compound further returned a half-life at 100 µM in series [1] of at most 5 min.

`C[C@@]12CSC(=N1)c1csc(n1)CNC(=O)C[C@@H](/C=C/CCS)OC(=O)CNC2=O` registered a GI in series [2] of 2458 nM. Also, in series [1], the half-life at 100 µM was 32 min.

For the compound `C[C@@]12CSC(=N1)c1csc(n1)CNC(=O)C[C@@H](/C=C/CCS)OC(=O)CCNC2=O`, the GI in series [2] was 5900 nM. The compound further had a half-life at 100 µM in series [1] of at most 5 min.

`CC(C)[C@H]1NC(=O)[C@]2(C)CSC(=N2)c2csc(n2)[C@@H](Cc2ccccc2)NC(=O)C[C@@H](/C=C/CCS)OC1=O`: the GI in series [2] is listed as 377 nM.
